Data: ChEMBL document CHEMBL1148344, “3-(2-aminoalkyl)-1-(2,6-difluorobenzyl)-5- (2-fluoro-3-methoxyphenyl)-6-methyl-uracils as orally bioavailable antagonists of the human gonadotropin releasing hormone receptor” (J Med Chem, 2004)
pIC50, pKi: −log10 of the molar value.

How the values were obtained:
[1] = target: T1, Gonadotropin-releasing hormone receptor (Homo sapiens, UniProt P30968); assay: Binding affinity towards human gonadotropin releasing hormone receptor using des-Gly10[125I]Tyr5,D-Leu6,NMeLeu7,Pro9-NEt]GnRH as radioligand expressed in HEK293 cells; format: cell-based
T1 sequence (P30968 whole entry): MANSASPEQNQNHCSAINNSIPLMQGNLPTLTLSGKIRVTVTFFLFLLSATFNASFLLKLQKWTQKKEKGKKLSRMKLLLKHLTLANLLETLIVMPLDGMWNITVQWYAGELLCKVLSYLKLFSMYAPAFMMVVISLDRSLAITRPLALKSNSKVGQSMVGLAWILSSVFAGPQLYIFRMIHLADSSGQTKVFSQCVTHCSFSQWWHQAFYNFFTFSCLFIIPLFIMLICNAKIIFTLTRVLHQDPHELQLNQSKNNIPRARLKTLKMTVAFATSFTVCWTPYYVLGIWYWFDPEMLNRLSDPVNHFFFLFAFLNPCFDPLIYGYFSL
In short: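 Competitive displacement at cloned human GnRH receptor expressed in HEK293 cells, 96-well filtration format. Three to eight independent experiments.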

[2] = Clearance in mouse; format: ADME, organism-based; conditions: in vivo
In short: (§1)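 Mice dosed orally and intravenously at 10 mg/kg. Pharmacokinetic parameters derived from plasma exposure after each route.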

[3] = Half life in mouse; format: ADME, organism-based; conditions: in vivo; in short: as §1
[4] = Bioavailability in mouse; format: ADME, organism-based; conditions: in vivo; in short: as §1
[5] = Volume of distribution in mouse; format: ADME, organism-based; conditions: in vivo; in short: as §1
[6] = target: T2, Gonadotropin-releasing hormone receptor (Rattus norvegicus, UniProt P30969); assay: Tested for binding affinity towards rat gonadotropin releasing hormone receptor
T2 sequence (P30969 whole entry): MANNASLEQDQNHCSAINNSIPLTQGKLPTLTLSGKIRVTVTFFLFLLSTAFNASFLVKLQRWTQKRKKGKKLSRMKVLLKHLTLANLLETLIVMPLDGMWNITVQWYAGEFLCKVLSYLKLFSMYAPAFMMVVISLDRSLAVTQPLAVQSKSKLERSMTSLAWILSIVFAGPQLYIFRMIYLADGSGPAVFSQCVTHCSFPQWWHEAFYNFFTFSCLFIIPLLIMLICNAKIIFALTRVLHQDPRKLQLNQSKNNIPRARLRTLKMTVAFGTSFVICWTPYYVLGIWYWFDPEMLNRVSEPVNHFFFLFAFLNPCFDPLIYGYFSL

[7] = Inhibitory concentration of compound against GnRH stimulated calcium flux in transfected cells; format: functional, cell-based
In short: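 GnRH-stimulated Ca2+ flux measured in hGnRH receptor-transfected cells. Inhibition tested across a concentration series, with IC50 taken from the dose-response curve.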

Row | SMILES | pKi [1] | other results
1 | COc1cccc(-c2c(C)n(Cc3c(F)cccc3F)c(=O)n(C[C@H](N)CC(C)(C)C)c2=O)c1F | 7.15 | –
2 | COc1cccc(-c2c(C)n(Cc3c(F)cccc3F)c(=O)n(C[C@@H](N)CC(C)C)c2=O)c1F | 7.41 | –
3 | COc1cccc(-c2c(C)n(Cc3c(F)cccc3F)c(=O)n(C[C@@H](N)CCc3ccccc3)c2=O)c1F | 6.02 | –
4 | COc1cccc(-c2c(C)n(Cc3c(F)cccc3F)c(=O)n(C[C@@H](CC(C)C)NC(C)C)c2=O)c1F | 7.92 | –
5 | COc1cccc(-c2c(C)n(Cc3c(F)cccc3F)c(=O)n(C[C@@H](N)Cc3ccccc3)c2=O)c1F | 7.80 | clearance [2]: 65.6 mL/min/kg; half-life [3]: 54 min; bioavailability [4]: 11%; Vd [5]: 4.9 L/kg
6 | COc1cccc(-c2c(C)n(Cc3c(F)cccc3F)c(=O)n(C[C@H](NC(C)C)C3CCCC3)c2=O)c1F | 7.92 | –
7 | COc1cccc(-c2c(C)n(Cc3c(F)cccc3F)c(=O)n(C[C@H](C)N)c2=O)c1F | < 5.00 | –
8 | COc1cccc(-c2c(C)n(Cc3c(F)cccc3F)c(=O)n(C[C@H](N)Cc3ccccc3)c2=O)c1F | 7.18 | –
9 | COc1cccc(-c2c(C)n(Cc3c(F)cccc3F)c(=O)n(C[C@@H](N)C3CCCC3)c2=O)c1F | 7.03 | –
10 | COc1cccc(-c2c(C)n(Cc3c(F)cccc3F)c(=O)n(C[C@@H](C)N)c2=O)c1F | 6.23 | –
11 | COc1cccc(-c2c(C)n(Cc3c(F)cccc3F)c(=O)n(C[C@@H](N)C(C)C)c2=O)c1F | 6.01 | –
12 | COc1cccc(-c2c(C)n(Cc3c(F)cccc3F)c(=O)n(C[C@H](N)C3CCCC3)c2=O)c1F | 8.00 | –
13 | COc1cccc(-c2c(C)n(Cc3c(F)cccc3F)c(=O)n(C[C@H](C)NCc3ccccc3)c2=O)c1F | 7.29 | clearance [2]: 81.3 mL/min/kg; half-life [3]: 66 min; bioavailability [4]: 3%; Vd [5]: 7.9 L/kg
14 | COc1cccc(-c2c(C)n(Cc3c(F)cccc3F)c(=O)n(C[C@H](NC(C)C)C3CCCCC3)c2=O)c1F | 7.64 | –
15 | COc1cccc(-c2c(C)n(Cc3c(F)cccc3F)c(=O)n(C[C@H](N)C(C)C)c2=O)c1F | 7.29 | –
16 | COc1cccc(-c2c(C)n(Cc3c(F)cccc3F)c(=O)n(CC(N)C3CCCCC3)c2=O)c1F (single isomer, unassigned) | 7.34 | –

Compounds with a higher pKi [1], results first:

Row | pKi [1] | SMILES | other results
17 | 8.09 | CN[C@@H](Cc1ccccc1)Cn1c(=O)c(-c2cccc(OC)c2F)c(C)n(Cc2c(F)cccc2F)c1=O | pKi [6]: 4.96; clearance [2]: 97.2 mL/min/kg; pIC50 [7]: 7.70; half-life [3]: 48 min; bioavailability [4]: 42%; Vd [5]: 6.9 L/kg
18 | 8.10 | COc1cccc(-c2c(C)n(Cc3c(F)cccc3F)c(=O)n(C[C@H](Cc3ccccc3)N(C)C)c2=O)c1F | –
19 | 8.19 | COc1cccc(-c2c(C)n(Cc3c(F)cccc3F)c(=O)n(C[C@H](N)C3CCCCC3)c2=O)c1F | clearance [2]: 65.4 mL/min/kg; pIC50 [7]: 7.22; half-life [3]: 78 min; bioavailability [4]: 11%; Vd [5]: 7.3 L/kg
20 | 8.19 | COc1cccc(-c2c(C)n(Cc3c(F)cccc3F)c(=O)n(C[C@H](N)CC(C)C)c2=O)c1F | clearance [2]: 65.7 mL/min/kg; half-life [3]: 42 min; bioavailability [4]: 6%; Vd [5]: 3.9 L/kg
21 | 8.39 | COc1cccc(-c2c(C)n(Cc3c(F)cccc3F)c(=O)n(C[C@@H](C3CCCCC3)N(C)C)c2=O)c1F | –
22 | 8.62 | COc1cccc(-c2c(C)n(Cc3c(F)cccc3F)c(=O)n(C[C@H](C3CCCC3)N(C)C)c2=O)c1F | –
23 | 8.92 | CN[C@H](CC(C)C)Cn1c(=O)c(-c2cccc(OC)c2F)c(C)n(Cc2c(F)cccc2F)c1=O | –
24 | 9.22 | COc1cccc(-c2c(C)n(Cc3c(F)cccc3F)c(=O)n(C[C@@H](C3CCCC3)N(C)C)c2=O)c1F | –
